Experimental findings from ChEMBL document CHEMBL1641499, “Towards echinomycin mimetics by grafting quinoxaline residues on glycophane scaffolds” (Bioorg Med Chem, 2011) are described below.

Holding throughout (details): Bos taurus
For experiment [1], the system named is Calf thymus DNA. Put plainly: Binding affinity to calf thymus DNA at 20 uM after 20 mins by UV spectrophotometer analysis. The experiment is classed as nucleic-acid assay. The method, boiled down:
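Compound stock diluted in cuvette to 20 µM final with degassed 100 mM NaCl, 10 mM NaH2PO4, pH 7.0. Calf thymus DNA was added from stock. After each addition the sample was heated to 65 °C and cooled slowly (5 °C/min), and the UV-vis spectrum was recorded 20 min later at 25 °C. DNA concentration was set from ε260 = 6600 M−1 cm−1.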

For experiment [2], the system named is Calf thymus DNA. Put plainly: Binding affinity to calf thymus DNA assessed as change on melting temperature (reference value: 76 degC).
For experiment [3], the system named is Calf thymus DNA. Put plainly: Binding affinity to calf thymus DNA assessed as fluorescence enhancement at 20 uM by steady state fluorescence emission spectroscopic analysis relative to control.

SMILES strings stand for the structures. Active and inactive are the calls of the source. No cut-off for these calls is given here.

As to `O=C1[C@H]2O[C@H](OCCC/C=C/CCCO[C@H]3O[C@H](C(=O)N(Cc4cnc5ccccc5n4)Cc4ccc(cc4)CN1Cc1cnc4ccccc4n1)[C@@H](O)[C@H](O)[C@H]3O)[C@H](O)[C@@H](O)[C@@H]2O`, the result in the experiment with Calf thymus DNA [1] was Active. For the same compound, the Tm in the experiment on Calf thymus DNA [2] worked out at 79 °C.
`O=C1[C@H]2O[C@H](OC/C=C/CO[C@H]3O[C@H](C(=O)N(Cc4cnc5ccccc5n4)Cc4ccc(cc4)CN1Cc1cnc4ccccc4n1)[C@@H](O)[C@H](O)[C@H]3O)[C@H](O)[C@@H](O)[C@@H]2O`: the result with Calf thymus DNA [1] was Active. Moreover, the Tm with Calf thymus DNA [2] came out at 78 °C. Moreover, the fold change (FC) with Calf thymus DNA [3] was determined as 5.5.
On the same counts, the results for `C=CCCCO[C@H]1O[C@H](C(=O)N(Cc2ccc(CN(Cc3cnc4ccccc4n3)C(=O)[C@H]3O[C@H](OCCCC=C)[C@H](O)[C@@H](O)[C@@H]3O)cc2)Cc2cnc3ccccc3n2)[C@@H](O)[C@H](O)[C@H]1O` are “Active”, 81 °C and 2.8.
For `C=CCO[C@H]1O[C@H](C(=O)N(Cc2ccc(CN(Cc3cnc4ccccc4n3)C(=O)[C@H]3O[C@H](OCC=C)[C@H](O)[C@@H](O)[C@@H]3O)cc2)Cc2cnc3ccccc3n2)[C@@H](O)[C@H](O)[C@H]1O` the same measures were “Active”, 79 °C and 2.8.
On to `CS[C@H]1SC[C@H]2C(=O)N(C)[C@@H](C(C)C)C(=O)OC[C@@H](NC(=O)c3cnc4ccccc4n3)C(=O)N[C@@H](C)C(=O)N(C)[C@@H]1C(=O)N(C)[C@@H](C(C)C)C(=O)OC[C@@H](NC(=O)c1cnc3ccccc3n1)C(=O)N[C@@H](C)C(=O)N2C`, for which the outcome with Calf thymus DNA [1] was Active. Also, the Tm in the experiment with Calf thymus DNA [2] was found to be 79 °C.
